Reference: ChEMBL document CHEMBL1156127, “Synthesis, anticonvulsant activity and 3D-QSAR study of some prop-2-eneamido and 1-acetyl-pyrazolin derivatives of aminobenzothiazole” (Eur J Med Chem, 2010)

Experiments:
Mus musculus [1] = experiment: Behavioral effect in albino mouse assessed as change in locomotor activity during 10 mins at 100 umol/kg, ip after 0.5 hrs; type: functional
Outline: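 Mouse activity counted by actophotometer for 10 min 24 h before dosing, then again 0.5 h after 100 µmol/kg ip. % change = 100 − [(post × 100)/pre]. N = 6, mean ± SEM, Student's t test at p < 0.05.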

Mus musculus [2] = species on record: Mus musculus; experiment: Protection index, ratio of TD50 to ED50 by MES test for albino mouse; type: functional
Outline: (§1)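 Mice were trained on a 3.2 cm rod turning at 6 rpm, then dosed ip at 20–1000 µmol/kg and tested at 0.5 h. […] PI = TD50/ED50, with ED50 from the MES test.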

[3] = Neurotoxicity in ip dosed albino mouse during 1 min by rotarod test; type: toxicity, organism-based; conditions: in vivo; outline: as §1
Mus musculus [4] = experiment: Anticonvulsant activity in ip dosed albino mouse treated 0.5 hrs before PTZ challenge by scPTZ test; type: functional
Outline: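 Compound given ip (20–1000 µmol/kg in 0.5% methyl cellulose) 0.5 h before pentylenetetrazole, which was dissolved in 0.9% NaCl and injected subcutaneously in the posterior midline of mice. Onset and severity of convulsions were scored, and ED50 was derived.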

Mus musculus [5] = experiment: Anticonvulsant activity in ip dosed albino mouse assessed as absence of hind limb tonic extension after 0.5 hrs by MES test; type: functional, Hindlimb; conditions: for ED50: Mus musculus, albino, Hindlimb, ip, 0.5 h
Outline: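 Mice given compound ip at 20–1000 µmol/kg, suspended in 0.5% methyl cellulose/water. Seizure induced 0.5 h later by electroconvulsometer, 50 mA, 60 cycle alternating current, 0.25 s via ear clip electrodes. Protection is reduced duration or absence of hind limb tonic extension. ED50 from at least three doses giving 10–90% protection.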

Rattus norvegicus [6] = experiment: CNS toxicity in albino rat assessed as duration of immobility at 100 umol/kg, ip after 0.5 hrs by Porsolt's swimpool test (Rvb= 113 +/- 3.1); conditions: in vivo
Rattus norvegicus [7] = experiment: Hepatotoxicity in albino rat assessed as serum SGOT level at 100 umol/kg, ip after 15 days (Rvb= 92.2 +/- 2.78); conditions: in vivo, 360 h
Rattus norvegicus [8] = experiment: Hepatotoxicity in albino rat assessed as serum SGPT level at 100 umol/kg, ip after 15 days (Rvb= 35.4 +/- 2.68); conditions: in vivo, 360 h
Rattus norvegicus [9] = experiment: CNS toxicity in albino rat assessed as duration of immobility at 100 umol/kg, ip after 0.5 hrs by Porsolt's swimpool test (Rvb= 87 +/- 1.5); conditions: in vivo
Rattus norvegicus [10] = experiment: CNS toxicity in albino rat assessed as duration of immobility at 100 umol/kg, ip after 0.5 hrs by Porsolt's swimpool test (Rvb= 97 +/- 2.2); conditions: in vivo
Rattus norvegicus [11] = experiment: CNS toxicity in albino rat assessed as duration of immobility at 100 umol/kg, ip after 0.5 hrs by Porsolt's swimpool test (Rvb= 128 +/- 2.4); conditions: in vivo

SMILES	Activity (Mus musculus [1])	PI (Mus musculus [2])	TD50 at 1 min [3]	ED50 (Mus musculus [4])	pED50 (Mus musculus [5])	ED50 (Mus musculus [5])	Activity (Rattus norvegicus [6])	Activity (Rattus norvegicus [7])	Activity (Rattus norvegicus [8])	Activity (Rattus norvegicus [9])	Activity (Rattus norvegicus [10])	Activity (Rattus norvegicus [11])
COc1ccc(C2CC(Nc3nc4ccc(C)cc4s3)=NN2C(C)=O)cc1O (centres undefined)	29.5%	1.99	147 µmol/kg	75.6 µmol/kg	4.13	73.9 µmol/kg	177 s					
CC(=O)N1N=C(Nc2nc3ccc(C)cc3s2)CC1c1ccc(Cl)cc1 (centres undefined)	35.62%	4.86	123 µmol/kg	27.5 µmol/kg	4.59	25.5 µmol/kg		93.3 U/ml	33.1 U/ml	91 s		
COc1ccc(C2CC(Nc3nc4ccc(C)cc4s3)=NN2C(C)=O)cc1 (centres undefined)	2.08%	4.68	174 µmol/kg	39.4 µmol/kg	4.43	37.3 µmol/kg		95.4 U/ml	38.4 U/ml		163 s	
CC(=O)N1N=C(Nc2nc3ccc(C)cc3s2)CC1c1ccc(O)cc1 (centres undefined)	20.94%	3.14	157 µmol/kg	54.3 µmol/kg	4.3	50.2 µmol/kg		89.6 U/ml	30.2 U/ml			136 s
